pEC50, pIC50: −log10 of the molar value.
Experiments:
[1] = system: Human immunodeficiency virus 1; experiment: Antiviral activity against Immunodeficiency virus type-1 (HIV-1) in peripheral blood mononuclear cells; type: functional, organism-based
Outline: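 HIV-1 infection of human peripheral blood mononuclear (PBM) cells; EC50 reported in µM.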

CCRF-CEM [2] = experiment: In vitro cytotoxicity against CEM cells; type: functional, cell-based, Homo sapiens
Vero [3] = experiment: (§1) In vitro cytotoxicity against Vero cells; type: functional, cell-based, Chlorocebus sabaeus
[4] = In vitro cytotoxicity against PBM cells; type: functional, cell-based, Homo sapiens
Hepatitis B virus = experiment: Antiviral activity against Hepatitis B virus (HBV) in 2.2.15 cells; type: functional, organism-based; conditions: HepG2 2.2.15
[5] = system: Human immunodeficiency virus 1; experiment: (§2) Anti HIV activity against cloned FTC-sensitive mutant xxBRU HIV-1; type: functional
[6] = system: Human immunodeficiency virus 1; experiment: (§3) Anti HIV activity against cloned FTC/3TC-resistant mutant M184V HIV-1; type: functional
[7] = system: Human immunodeficiency virus 1; experiment: as §3; type: functional, organism-based
[8] = Fold increase expressed as ratio of EC50 from M184V virus to that from xxBRU virus; type: functional
[9] = system: Human immunodeficiency virus 1; experiment: as §2; type: functional, organism-based
[10] = Fold increase expressed as ratio of EC90 from M184V virus to that from xxBRU virus; type: functional
CCRF-CEM [11] = experiment: In vitro cytotoxicity againstCEM cells; type: functional, cell-based; conditions: Homo sapiens
Vero [12] = experiment: as §1; type: functional, cell-based; conditions: Chlorocebus sabaeus

Row | Compound | pEC50 ([1]; Human immunodeficiency virus 1) | pIC50 (CCRF-CEM [2]; Homo sapiens, CCRF-CEM) | pIC50 (Vero [3]; Chlorocebus sabaeus, Vero) | pIC50 ([4]; Homo sapiens, PBMC) | pEC50 (Hepatitis B virus) | pEC50 [1] | further results
1 | O=c1ccn([C@@H]2C[Se][C@@H](CO)O2)c(=O)[nH]1 | 4.00 | < 4.00 | < 4.00 | < 4.00 | < 5.00 |  | 
2 | Nc1nc(=O)n([C@@H]2C[Se][C@@H](CO)O2)cc1F (stereo in doubt; 10d) |  |  |  |  | < 5.00 | 4.24 | 
3 | Nc1ccn([C@H]2C[Se][C@@H](CO)O2)c(=O)n1 (stereo in doubt; (-)) |  |  |  |  |  | 6.05 | EC90 [5]: 0.95 µM; EC90 [6]: > 50 µM; pEC50 [7]: < 4.30; FI [8]: >455; pEC50 [9]: 6.96; FI [10]: >53
4 | Nc1nc(=O)n([C@H]2C[Se][C@@H](CO)O2)cc1F (stereo in doubt; (+)) |  |  |  |  |  | 4.38 | 
5 | Cc1cn([C@@H]2C[Se][C@@H](CO)O2)c(=O)[nH]c1=O | < 4.00 | < 4.00 | < 4.00 | < 4.00 | < 5.00 |  | 
6 | OC[C@H]1O[C@H](n2cnc3c(O)ncnc32)C[Se]1 | < 4.00 | < 4.00 | < 4.00 | < 4.00 | < 5.00 |  | 
7 | Nc1nc(=O)n([C@@H]2C[Se][C@@H](CO)O2)cc1F (stereo in doubt; (-)) |  | < 4.00 | < 4.00 | < 4.00 |  | 5.19 | 
8 | Nc1nc(O)c2ncn([C@@H]3C[Se][C@@H](CO)O3)c2n1 | < 4.00 | < 4.00 | < 4.00 | < 4.00 | < 5.00 |  | 
9 | Nc1nc(=O)n([C@H]2C[Se][C@@H](CO)O2)cc1F (stereo in doubt; (-)) |  |  |  |  |  | 6.70 | 
10 | Nc1ccn([C@H]2C[Se][C@@H](CO)O2)c(=O)n1 (stereo in doubt; (+)) |  |  |  |  |  | 5.47 | EC90 [5]: 35.1 µM; EC90 [6]: 50 µM; pIC50 (CCRF-CEM [2]; ccrf-cem): 4.00; pEC50 [7]: 4.30; FI [8]: >6; pIC50 (Vero [3]; vero): 4.00; pIC50 ([4]; pbm): 4.00; pEC50 [9]: 5.06; FI [10]: >1
11 | Nc1ccn([C@H]2C[Se][C@@H](CO)O2)c(=O)n1 (stereo in doubt; 9c) |  | < 4.00 | < 4.00 | < 4.00 | 5.92 | 5.57 | EC90 [5]: 6.9 µM; EC90 [6]: 337 µM; pEC50 [7]: 3.97; FI [8]: 59; pEC50 [9]: 5.74; FI [10]: 49
12 | OC[C@H]1O[C@@H](n2cnc3c(O)ncnc32)C[Se]1 | < 4.00 | < 4.00 | < 4.00 | < 4.00 | < 5.00 |  | 
13 | Nc1nc(=O)n([C@H]2C[Se][C@@H](CO)O2)cc1F (racemic) |  | < 4.00 | < 4.00 | < 4.00 | 5.92 | 6.14 | 
14 | Nc1ncnc2c1ncn2[C@H]1C[Se][C@@H](CO)O1 | < 4.30 | < 4.00 | < 4.00 | < 4.00 | < 5.00 |  | 
15 | Nc1ncnc2c1ncn2[C@@H]1C[Se][C@@H](CO)O1 | < 4.00 | < 4.00 | < 4.00 | < 4.00 | < 5.00 |  | 
16 | Cc1cn([C@H]2C[Se][C@@H](CO)O2)c(=O)[nH]c1=O | < 5.00 | < 4.00 | < 4.00 | < 4.00 | < 5.00 |  | 
17 | Nc1nc(O)c2ncn([C@H]3C[Se][C@@H](CO)O3)c2n1 | 4.54 | < 4.00 | < 4.00 | < 4.00 | < 5.00 |  | 
18 | Nc1nc(=O)n([C@@H]2C[Se][C@@H](CO)O2)cc1F (stereo in doubt; (+)) |  |  |  |  |  | 4.02 | 
19 | Nc1ccn([C@@H]2C[Se][C@@H](CO)O2)c(=O)n1 | < 4.00 | < 4.00 | < 4.00 | < 4.00 |  |  | 
20 | O=c1ccn([C@H]2C[Se][C@@H](CO)O2)c(=O)[nH]1 | < 4.00 |  |  | < 4.00 | < 5.00 |  | pIC50 (CCRF-CEM [11]): < 4.00; pIC50 (Vero [12]): < 4.00
21 | Nc1ccn([C@@H]2CS[C@H](CO)O2)c(=O)n1 [LAMIVUDINE] | 7.15 | < 4.00 | < 4.00 | < 4.00 | 8.10 |  | 

Source: ChEMBL document CHEMBL1133470, “Synthesis and antiviral activity of oxaselenolane nucleosides” (J Med Chem, 2000)
